Most compounds without a hit are left out; they make up all but 1% or so of the library.
ERp5 inh – blocks human ERp5 reductase activity on insulin; Q15084; ERp5 insulin aggregation, absorbance 650 nm, 90 min; inhibition, % at 9.99 µM; 350,000 tested, 0.05% active; AID 651711;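 active = mean replicate inhibition above about 25%, with every replicate also reaching it, limit read from the data, passing the limit was not always enough; inconclusive = only one of those two criteria met; inactive = neither criterion met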
CAL PDZ FP-1 – inhibitors of human CAL PDZ peptide binding | purified CAL PDZ, TMR-peptide fluorescence polarization, 1 h | inhibition, % at 24.9 µM | 300,000 tested, 0.92% active;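 active = mean inhibition of at least 30% with at least half of replicates also reaching 30%; inconclusive = no clear call, values can overlap the other calls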;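 note: 0% = DMSO neutral control and 100% = excess unlabeled competitor peptide PRC23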
CAL PDZ FP-2 – human CAL PDZ-peptide interaction inhibition; 330,000 tested, 0.02% active; purified CAL PDZ, TMR-peptide fluorescence polarization, 1 h; Q9HD26; inhibition, % at 20 µM;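 active = highest replicate inhibition of at least 40%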;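 note: plate controls were DMSO neutral control wells for no effect and unlabeled competitor peptide control wells for full effect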
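System: tagged CAL PDZ domain. Schedule: 1 h room-temperature incubation prior to read. Signal: fluorescence polarization (mP). Measure: percent inhibition from loss of millipolarization.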
RAD52 anneal inh – inhibitors of human RAD52 DNA annealing; P43351; recombinant RAD52 DNA annealing, FRET fluorescence; inhibition, % at 18.7 µM; 360,000 tested, 0.46% active; AID 651710;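 active = every replicate showing at least 50% inhibition; inconclusive = mean inhibition at least 50% but not in every replicate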
PDI turbidity – PDI (human) enzyme inhibition; PDI insulin aggregation turbidity, A650, 90 min; AID 588391; inhibition, % at 10 µM; 350,000 tested, 0.052% active;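 active = mean inhibition across replicates of 30% or more, whatever share of single replicates reach that level; inconclusive = mean inhibition below 30% while every single replicate reaches 30%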
RAD54 inh – RAD54 (human) branch migration inhibition | RAD54 Holliday junction branch migration, FAM/BHQ fluorescence | inhibition, % at 10.4 µM | 360,000 tested, 0.14% active;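 active = mean normalized replicate activity at least 40 and at least half of replicates scoring 40 or more; inconclusive = only one of the two criteria met; inactive = mean below 40 and under half of replicates reaching 40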;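 note: 0% = median of neutral control wells and 100% = median of positive control wells; inhibitors cause a drop in the FAM fluorescence signal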
Target sequence (Q92698 whole entry, looked up): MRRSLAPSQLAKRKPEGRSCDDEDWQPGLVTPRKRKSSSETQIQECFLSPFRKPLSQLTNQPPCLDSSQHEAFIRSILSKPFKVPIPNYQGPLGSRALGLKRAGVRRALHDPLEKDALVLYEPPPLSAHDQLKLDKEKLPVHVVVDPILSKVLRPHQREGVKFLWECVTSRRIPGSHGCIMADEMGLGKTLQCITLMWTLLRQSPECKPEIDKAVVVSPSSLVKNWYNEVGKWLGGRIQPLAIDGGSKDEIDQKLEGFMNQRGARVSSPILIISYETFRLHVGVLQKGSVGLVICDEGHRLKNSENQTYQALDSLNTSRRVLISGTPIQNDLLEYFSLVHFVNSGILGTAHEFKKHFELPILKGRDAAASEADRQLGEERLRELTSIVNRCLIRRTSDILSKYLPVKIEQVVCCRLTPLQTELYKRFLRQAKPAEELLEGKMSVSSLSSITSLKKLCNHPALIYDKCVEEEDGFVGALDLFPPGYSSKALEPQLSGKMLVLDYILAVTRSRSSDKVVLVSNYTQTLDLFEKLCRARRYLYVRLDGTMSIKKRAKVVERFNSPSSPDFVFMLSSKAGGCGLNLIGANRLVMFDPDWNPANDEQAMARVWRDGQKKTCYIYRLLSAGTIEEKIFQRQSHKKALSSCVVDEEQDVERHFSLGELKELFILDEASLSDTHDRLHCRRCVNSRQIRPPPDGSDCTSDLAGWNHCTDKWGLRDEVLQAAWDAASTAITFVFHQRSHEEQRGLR
Rad54 DNA ctr – counter-screen for Rad54 inhibitors: DNA binding compounds. shares compounds with RAD54 inh. Acridine orange-DNA displacement, fluorescence polarization, 20 min. AC50, µM (doses to about 35 µM), inactives show at the highest dose activity change, negative = DNA binding. 460 tested, 8% active;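 active = signal drop giving an AC50 within twice the top valid tested concentration of each sample, actives reach about 35 µM in these data; inactive = activity opposite to expected, plus the rest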;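 note: polarization loss reports compound binding to salmon sperm DNA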
RAD52 DNA ctr – counter-screen for RAD52 inhibitors: DNA binding compounds. shares compounds with RAD52 anneal inh. 1,000 tested, 8% active. Salmon sperm DNA/acridine orange FP displacement. AC50, µM;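 active = fitted half-maximal concentration for signal loss at or below twice the highest dose tested, in every separate run, actives reach about 64 µM in these data; inconclusive = runs disagree, or flat partial signal loss, or poor fit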
Numbers without * were called inactive; i = inactive; ? = inconclusive; nt = not tested or not shown; ! = not confirmed by another sample.

SMILES	ERp5 inh	CAL PDZ FP-1	CAL PDZ FP-2	RAD52 anneal inh	PDI turbidity	RAD54 inh	RAD52 DNA ctr	others
COc1ccc2c(c1OC)C(=O)O[C@H]2[C@@H]1c2cc3c(cc2CCN1C)OCO3	4	-4	-1	-8	-11	0	nt
Cc1[nH]c2ccccc2c1C1=CCNCC1	-11	13	nt	65*	-3	2	i
O=C([O-])c1ccc(-[n+]2c(-c3ccccc3)cc(-c3ccccc3)cc2-c2ccccc2)cc1	0	-6	-1	57*	1	14	i
COC(=O)[C@H]1[C@H](CO)[C@H]2Cn3c(ccc(C4=CCCC4)c3=O)[C@@H]1N2CC1CCCCC1	-7	nt	nt	-14	nt	-2	nt
COc1cc2c(cc1OC)-c1c(OC)c(OC)cc3c1C(C2)N(C)CC3 (stereo not given)	-2	-2	0	71*	nt	62*	i
O=C(Cc1ccccc1)N1CC2(C1)[C@H](c1ccccc1)[C@H](CO)N2Cc1cccc(Cl)c1	-2	nt	nt	-32	nt	nt	nt
COC(=O)[C@@H]1[C@@H](CO)[C@@H]2Cn3c(ccc(-c4ccccc4)c3=O)[C@H]1N2S(=O)(=O)c1ccccc1C	2	nt	nt	1	nt	2	nt
COc1ccc(C#Cc2ccc([C@H]3[C@H]4CN(C(=O)Cc5cccnc5)CCCCN4[C@H]3CO)cc2)cc1	-3	nt	nt	-29	nt	0	nt
COc1ccc(-[n+]2c(-c3ccccc3)cc(-c3ccccc3)cc2-c2ccccc2)cc1	-1	nt	nt	11	nt	nt	nt
CN(C)c1ccc(/C=C/C=C/c2sc3ccccc3[n+]2C)cc1	-2	nt	1	63*	1	14	?
NC(N)=N/N=C/c1cn(-c2ccccc2)nc1-c1cccs1	8	-3	-10	88*	-5	nt	i
CC(C)CC#Cc1ccc([C@@H]2[C@@H](CO)N3CCCCN(C(=O)Cc4ccccn4)C[C@H]23)cc1	nt	nt	nt	-8	nt	1	nt
CN1CC[C@@H]2CN[C@H](c3ccccc3Br)C[C@@H]21	0	nt	nt	71*	nt	nt	i
COc1cc2c(cc1OC)-c1c3c(cc4c1[C@@H](C2)N(C)CC4)OCO3	7	0	1	100*	-6	104*	i
OC12ONC(c3ccccn3)C1N1CCC2CC1 (stereo not given)	-13	-7	-2	80*	0	19	i
CC=Cc1ccc2n(c1=O)C[C@H]1[C@H](CO)[C@@H](C(=O)OC)[C@@H]2N1S(=O)(=O)c1ccccc1C (mixture of isomers)	-1	nt	nt	53*	nt	5	nt
CC[n+]1c(/C=C/C=C/c2ccc(N(C)C)cc2)sc2ccccc21	1	nt	1	20	2	25	nt
Cc1cc(N2CCNC[C@@H]2C)ccc1N1CC[C@@H](O)C1	1	nt	nt	96*	nt	nt	i
CCOC(=O)c1c(C)n(Cc2ccccc2)c2ccc(OCC(O)Cn3nc(C)nc3C)cc12 (stereo not given)	-5	nt	0	6	-2	-7	nt
C[C@H]1CNCCN1c1ccc(N2CC[C@@H](O)C2)c(C#N)c1	2	nt	nt	-5	nt	nt	nt
CCOc1ccc(C(C)=O)cc1Cn1ccsc1=N	2	-3	-3	64*	1	12	i
CCN1CCN(c2ccc(N)c(C)c2)CC1	?	-3	2	92*	-4	77*	i	Rad54 DNA ctr=4%
O=C(Cc1cccnc1)N1CCCCN2[C@@H](CO)[C@@H](c3ccc(/C=C/c4ccccc4)cc3)[C@@H]2C1	-3	nt	nt	-17	nt	-2	nt
CN(C)c1ccc(/C=C/c2cc[n+](C)c3ccccc23)cc1	-13	15	0	64*!	-7	nt	8.3µM*
O=c1c2ccccc2nc(-c2cccs2)n1-c1ccccc1	nt	-2	-2	nt	4	4	nt
SMILES	ERp5 inh	CAL PDZ FP-1	CAL PDZ FP-2	RAD52 anneal inh	PDI turbidity	RAD54 inh	RAD52 DNA ctr	others
N#Cc1cccc(-c2ccc([C@H]3[C@@H](CO)N4CCCCN(C(=O)Cc5cccnc5)C[C@H]34)cc2)c1	-1	nt	nt	-22	nt	11	nt
Oc1ccc(-[n+]2c(-c3ccccc3)cc(-c3ccccc3)cc2-c2ccccc2)cc1	1	-4	-2	60*	-5	12	i
CCN1[C@@H]2Cn3c(ccc(-c4cccc(OC)c4)c3=O)[C@H]1[C@@H](C(=O)OC)[C@@H]2CO	-1	nt	nt	0	nt	9	nt
COC(=O)[C@H]1[C@H](CO)[C@H]2Cn3c(ccc(-c4ccccc4F)c3=O)[C@@H]1N2C(=O)C1CC1	-6	nt	nt	-12	nt	9	nt
COC(=O)[C@H]1[C@H](CO)[C@H]2Cn3c(ccc(/C=C/c4ccccc4)c3=O)[C@@H]1N2C(=O)C1CCC1	-2	nt	nt	6	nt	-4	nt
CC=Cc1ccc2n(c1=O)C[C@H]1[C@H](CO)[C@@H](C(=O)OC)[C@@H]2N1C(=O)CC (mixture of isomers)	1	nt	nt	-8	nt	6	nt
CC=Cc1ccc2n(c1=O)C[C@@H]1[C@@H](CO)[C@H](C(=O)OC)[C@H]2N1S(=O)(=O)c1ccccc1C (mixture of isomers)	2	nt	nt	56*	nt	-3	nt
O=C(Cc1ccccn1)N1CCCCN2[C@H](CO)[C@@H](c3ccc(-c4ccccc4)cc3)[C@@H]2C1	-3	nt	nt	-12	nt	2	nt
O=C(O)[C@@H]1[C@@H](CO)[C@@H]2Cn3c(ccc(-c4ccncc4)c3=O)[C@H]1N2C(=O)C1CCCC1	-3	nt	nt	-34	nt	nt	nt
COc1ccc2c(c1)[nH]c1c(C)nccc12	1	3	0	29	8	71*	nt	Rad54 DNA ctr=-15%
CCOC(=O)c1c(C)n(Cc2ccccc2)c2ccc(OCC(O)CNC(C)(C)C)cc12 (stereo not given)	3	-5	-1	52*	5	22	i
CC(C)N1CCN(c2ccc(O)cc2)CC1	-2	-2	-1	83*	9	19	i
CCn1c(O)c(/C=N/NC(=O)c2ccccc2)c(=O)[nH]c1=S	3	74*	0	-34	0	nt	nt
Cc1cc(N2CCN(C)CC2)nc2ccccc12	-3	-2	0	4	11	6	nt
Nc1ccc(CC2=NCCN2)cc1	-2	0	-1	84*	5	nt	63µM*
COC(=O)[C@@H]1[C@@H](CO)[C@@H]2Cn3c(ccc(/C=C/c4ccccc4)c3=O)[C@H]1N2CC1CCCC1	5	nt	nt	8	nt	8	nt
CN1CCC(N(C)c2nc(-c3ccccc3)nc3ccccc23)CC1	-3	-1	-2	48	-5	67*	nt	Rad54 DNA ctr=-16%
COc1ccc(C(C)=O)cc1CC(C(=O)c1ccc(C)cc1)N(C)C (stereo not given)	4	4	0	-20	7	0	nt
Clc1ccc2sc(C3CCNCC3)nc2c1	4	6	0	56*	-29	4	i
